Measurements gathered from unrelated publications.
Each line is one published result; the experiments were not run side by side.
Cell line: SK-MEL-5
Observed: cell growth or viability

| SMILES | technique | time | measurement | result |
| --- | --- | --- | --- | --- |
| COc1ccc(-c2ccc(-c3ccc(C(=N)N)nc3)s2)cc1 | SRB | – | GI50 | 1790 nM |
| O=C1NCCc2[nH]c(-c3ccncc3)cc21 | – | – | IC50 | > 10000 nM |
| COc1cc(-c2ccc(-c3ccc(C(=N)N)nc3)s2)cc(OC)c1OC | SRB | – | GI50 | 1670 nM |
| O=C1NC(=NCc2cccs2)S/C1=C\c1ccc2ncccc2c1 | – | – | IC50 | > 10000 nM |
| COc1ccc(C(=O)/C=C/c2cccnc2)cc1S(N)(=O)=O | SRB | 48 h | GI50 | 14800 nM |
| COc1cccc(Oc2ccccc2NC(=O)CNC(=O)c2cccc3ccccc23)c1 | SRB | 48 h | GI50 | 219 nM |
| COc1ccccc1/C=C/C(=O)c1ccc(OC)c(S(N)(=O)=O)c1 | SRB | 48 h | GI50 | 3900 nM |
| Cc1ncsc1-c1ccc(CNC(=O)[C@@H]2C[C@H](O)CN2C(=O)[C@@H](NC(=O)C2(F)CC2)C(C)(C)C)c(OCCc2ccc(CN3CCN(c4cc(-c5ccccc5O)nnc4N)CC3)cc2)c1 | ATP luminescence | 7 days | IC50 | 540 nM |
